Test results reported in ChEMBL document CHEMBL1158389, “Highly twisted adamantyl arotinoids: synthesis, antiproliferative effects and RXR transactivation profiles” (Eur J Med Chem, 2009).
Values belong to the compound of their own block, whether it stands above or below them. Active and inactive are the calls of the source. No cut-off for these calls is given here.

Key:
[1] = system: PC-3; test: Antiproliferative activity against human PC3 cells at 4 uM after 48 hrs by MTT assay; assay type: functional
In short: (§1)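 Epithelial cancer lines came from ATCC and were seeded the day before in complete medium: PC-3, SkOV3 and A549 at 3,000/well; MiaPaCa-2 and BxPC-3 at 4,000; T-47D and MDA-MB-468 at 5,000. Medium was switched to 0.5% FBS just before exposure to 4 μM. Read-out was MTT (4 h, 37 °C), SDS/HCl solubilisation, A595 minus cell-free blank. Growth inhibition was taken versus DMSO (≤0.1% v/v) controls, ≥2 experiments in triplicate.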

[2] = biological target: T1, Retinoic acid receptor gamma (Homo sapiens) (UniProt P13631); test: Displacement of [3H]9cRA from RARgamma
T1 sequence (whole entry): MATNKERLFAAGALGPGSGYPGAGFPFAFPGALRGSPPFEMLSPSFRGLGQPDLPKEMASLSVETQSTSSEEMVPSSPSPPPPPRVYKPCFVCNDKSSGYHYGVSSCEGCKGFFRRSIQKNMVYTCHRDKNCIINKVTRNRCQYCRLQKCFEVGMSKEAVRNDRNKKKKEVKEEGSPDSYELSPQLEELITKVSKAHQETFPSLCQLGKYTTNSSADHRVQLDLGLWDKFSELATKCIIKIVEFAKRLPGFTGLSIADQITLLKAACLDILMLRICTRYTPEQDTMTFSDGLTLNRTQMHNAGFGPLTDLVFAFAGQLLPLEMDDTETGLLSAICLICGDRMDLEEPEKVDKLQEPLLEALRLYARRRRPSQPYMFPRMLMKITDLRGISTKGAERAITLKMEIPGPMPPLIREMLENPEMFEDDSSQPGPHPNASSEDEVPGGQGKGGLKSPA

[3] = biological target: T2, Retinoic acid receptor RXR-alpha (Homo sapiens) (UniProt P19793); test: Displacement of [3H]9cRA from RXRalpha
T2 sequence (whole entry): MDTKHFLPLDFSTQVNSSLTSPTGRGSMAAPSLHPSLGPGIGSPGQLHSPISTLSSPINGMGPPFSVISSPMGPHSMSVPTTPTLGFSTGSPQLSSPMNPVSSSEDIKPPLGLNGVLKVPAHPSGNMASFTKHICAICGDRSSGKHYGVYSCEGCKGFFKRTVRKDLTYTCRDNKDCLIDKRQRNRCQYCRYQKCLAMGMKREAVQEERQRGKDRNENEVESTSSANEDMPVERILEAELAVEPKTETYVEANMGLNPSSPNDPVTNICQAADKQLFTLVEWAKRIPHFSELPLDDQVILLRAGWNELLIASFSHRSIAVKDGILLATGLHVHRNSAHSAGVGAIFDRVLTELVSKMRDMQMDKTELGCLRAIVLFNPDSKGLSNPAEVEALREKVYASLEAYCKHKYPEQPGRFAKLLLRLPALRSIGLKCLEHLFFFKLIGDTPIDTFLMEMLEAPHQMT

[4] = system: BXPC-3; test: Antiproliferative activity against human BxPC3 cells at 4 uM after 48 hrs by MTT assay; assay type: functional; in short: as §1
[5] = system: MDA-MB-468; test: Antiproliferative activity against human MDA-MB-468 cells at 4 uM after 48 hrs by MTT assay; assay type: functional; in short: as §1
[6] = system: SK-OV-3; test: Antiproliferative activity against human SKOV3 cells at 4 uM after 48 hrs by MTT assay; assay type: functional; in short: as §1
[7] = system: Jurkat; test: Induction of apoptosis in human Jurkat T cells assessed as induction of DEVDase activity at 1 uM after 4 hrs by fluorescence assay; assay type: functional, cell-based
In short: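 Jurkat cells (40,000/well, 10^6 cells/mL, RPMI with 0.5% FBS) were treated for 4 h; controls got 0.1% DMSO. Lysis was in CE buffer (PIPES pH 7, NP-40, cytochalasin B, protease inhibitors) for 30 min at 4 °C. Lysates were mixed with 2x caspase buffer (HEPES pH 7.4, CHAPS, sucrose) holding 100 μM Ac-DEVD-AFC and incubated at 37 °C for 30 min. AFC was read every 2 min, ex 390/em 510 nm.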

[8] = system: MIA PaCa-2; test: Antiproliferative activity against human MIAPaCa2 cells at 4 uM after 48 hrs by MTT assay; assay type: functional; in short: as §1
[9] = biological target: T3, Retinoic acid receptor beta (Homo sapiens) (UniProt P10826); test: Displacement of [3H]9cRA from RARbeta
T3 sequence (whole entry): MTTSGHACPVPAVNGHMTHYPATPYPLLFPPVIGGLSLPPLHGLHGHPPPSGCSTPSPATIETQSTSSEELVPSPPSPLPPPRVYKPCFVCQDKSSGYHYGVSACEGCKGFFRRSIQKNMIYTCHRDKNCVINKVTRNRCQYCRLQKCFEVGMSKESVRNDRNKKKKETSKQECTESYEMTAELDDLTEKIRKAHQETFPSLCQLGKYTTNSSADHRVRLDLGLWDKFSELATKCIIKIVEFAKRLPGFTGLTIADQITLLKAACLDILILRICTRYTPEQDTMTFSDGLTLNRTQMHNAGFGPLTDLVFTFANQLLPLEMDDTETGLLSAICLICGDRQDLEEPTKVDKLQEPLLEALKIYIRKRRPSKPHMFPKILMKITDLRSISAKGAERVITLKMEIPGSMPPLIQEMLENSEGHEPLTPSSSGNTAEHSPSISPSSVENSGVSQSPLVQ

[10] = system: T47D; test: Antiproliferative activity against human T47D cells at 4 uM after 48 hrs by MTT assay; assay type: functional; in short: as §1
[11] = biological target: T4, Retinoic acid receptor alpha (Homo sapiens) (UniProt P10276); test: Displacement of [3H]9cRA from RARalpha
T4 sequence (whole entry): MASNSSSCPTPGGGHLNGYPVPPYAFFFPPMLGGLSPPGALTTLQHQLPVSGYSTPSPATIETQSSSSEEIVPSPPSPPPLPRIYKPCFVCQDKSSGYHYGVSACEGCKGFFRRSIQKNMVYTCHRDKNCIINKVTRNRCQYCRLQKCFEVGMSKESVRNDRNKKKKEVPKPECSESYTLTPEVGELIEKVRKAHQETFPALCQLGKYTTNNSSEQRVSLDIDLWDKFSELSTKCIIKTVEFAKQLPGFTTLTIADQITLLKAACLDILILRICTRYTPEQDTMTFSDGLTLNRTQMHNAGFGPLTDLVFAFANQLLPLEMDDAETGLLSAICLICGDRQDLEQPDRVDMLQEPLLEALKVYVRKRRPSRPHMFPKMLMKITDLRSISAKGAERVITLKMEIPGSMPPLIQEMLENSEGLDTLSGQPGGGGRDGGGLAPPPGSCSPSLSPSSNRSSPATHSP

[12] = system: A549; test: Antiproliferative activity against human A549 cells at 4 uM after 72 hrs by MTT assay; assay type: functional; in short: as §1
[13] = biological target: T3, Retinoic acid receptor beta (Homo sapiens); test: Inhibition of transactivation activity of Gal4-LBD fused human RARbeta (169 to 448) transfected in atRA-stimulated african green monkey CV1 cells after 6 hrs by Dual-light chemiluminescent assay; assay type: cell-based; details: CV-1
In short: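 Gal4 DBD (1–147) was fused to hRARα (156–462) or hRARβ (169–448) LBD. CV-1 cells (20,000/well) were co-transfected with 10 ng Gal4-LBD, 100 ng UAS-luciferase and 25 ng β-gal vector. After 16 h the medium was replaced with medium containing 5% charcoal-treated FBS. Cells got atRA plus test compound at 10-, 40- or 200-fold excess (0.2, 0.8, 4 μM) for 6 h. Luciferase and β-galactosidase were read by chemiluminescence.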

[14] = biological target: T1, Retinoic acid receptor gamma (Homo sapiens); test: Inhibition of transactivation activity of Gal4-LBD fused human RARgamma (178 to 454) transfected in atRA-stimulated african green monkey CV1 cells after 20 hrs by Dual-light chemiluminescent assay; details: CV-1
[15] = biological target: T5, Retinoic acid receptor RXR-alpha (Mus musculus) (UniProt P28700); test: Inhibition of Gal4-LBD fused mouse RXRalpha transactivation in african green monkey CV1 cells at 1 uM after 6 hrs by Dual-light chemiluminescent assay; assay type: cell-based; details: CV-1
T5 sequence (whole entry): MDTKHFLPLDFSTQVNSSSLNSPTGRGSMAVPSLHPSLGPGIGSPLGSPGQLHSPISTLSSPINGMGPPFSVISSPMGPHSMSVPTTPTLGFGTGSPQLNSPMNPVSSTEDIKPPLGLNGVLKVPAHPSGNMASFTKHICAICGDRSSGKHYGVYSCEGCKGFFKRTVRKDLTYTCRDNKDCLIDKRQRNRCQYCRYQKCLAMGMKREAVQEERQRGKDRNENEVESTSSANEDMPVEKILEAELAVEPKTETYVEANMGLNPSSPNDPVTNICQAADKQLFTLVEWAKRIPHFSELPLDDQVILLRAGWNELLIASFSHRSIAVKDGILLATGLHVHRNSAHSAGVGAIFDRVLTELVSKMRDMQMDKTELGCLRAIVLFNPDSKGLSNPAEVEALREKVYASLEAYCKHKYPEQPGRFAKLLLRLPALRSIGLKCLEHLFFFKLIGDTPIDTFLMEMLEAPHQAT
In short: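 CV-1 cells (20,000/well) co-transfected with 10 ng Gal4 DBD (residues 1–147)–mRXRα LBD (residues 218–467) vector, 100 ng UAS-luciferase reporter and 25 ng β-galactosidase vector (pCH110). After 16 h, switched to medium with 5% charcoal-treated FBS and treated for 6 h. Cells washed, lysed, and luciferase and β-galactosidase activities read by chemiluminescence.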

Activity [2]: 83%
Activity [3]: 16%
Activity [9]: 17%
Activity [11]: 31%
SMILES: O=C(O)/C=C/c1ccc(-c2ccc(O)c(C34CC5CC(CC(C5)C3)C4)c2)c(Cl)c1
Activity [1]: Active
Activity [4]: Active
Activity [5]: Active
Activity [6]: Active
Activity [7]: Active
Activity [8]: Active
Activity [10]: Active
Activity [12]: Active

Activity [13]: Active
Activity [14]: Active
SMILES: CC1(C)CC=C(C#Cc2ccccc2)c2cc(/C=C/c3ccc(C(=O)O)cc3)ccc21

SMILES: CCCCCOc1cc2c(cc1-c1cc(/C=C/C(=O)O)ccc1O)C(C)(C)CCC2(C)C
Activity [15]: Active
